In ChEMBL document CHEMBL5724801, “EUbOPEN Chemogenomics Library - Multiplex” (2024):
Values joined by “and” are separate entries in the source; they are usually repeats but may differ in a detail not shown here. Identical values can stand only once.

Test system: U2OS
Test: Multiplex assay against U2OS
Assay type: toxicity, cell-based
Details: human
In short: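 Hoechst33342, BioTracker Green Microtubule Cytoskeleton Dye, MitoTracker Red and Annexin V Alexa Fluor 680 were added to live cells at seeding, and imaging on a CQ1 microscope at 37°C and 5% CO2 followed compound addition. Gating by CellPathfinder machine learning separated cells into Hoechst high-intensity objects or normal cells, then normal cells into healthy, pyknosed or fragmented nuclei, then pyknosed cells into mitotic or apoptotic. Per cents of healthy-nucleus cells are reported for the tubulin, mitochondrial-mass and membrane-permeability phenotypes.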

[1] = 12 h, 1 µM, compound concentration 1 uM
[2] = 12 h, 10 µM, compound concentration 10 uM
[3] = 24 h, 1 µM, compound concentration 1 uM
[4] = 24 h, 10 µM, compound concentration 10 uM
[5] = 48 h, 1 µM, compound concentration 1 uM
[6] = 48 h, 10 µM, compound concentration 10 uM

SMILES: CCCCCCNC(=O)Nc1ccc(S(=O)(=O)Nc2ccc(CCNC[C@H](O)COc3ccc(O)cc3)cc2)cc1 [L-755507]
- Population Apoptotic (%) [1]: 86% and 100%
- Population Fragmented Nuclei (%) [1]: 22% and 18%
- Population Healthy Nuclei (%) [1]: 67% and 75%
- Population Hoechst High Intensity Objects (%) [1]: 4% and 0%
- Population Membrane Permeable-Phenotype (%) [1]: 4% and 10%
- Population Mitochondria Different-Phenotype (%) [1]: 4% and 1%
- Population Mitotic Cells (%) [1]: 13% and 0%
- Population Normal (%) [1]: 95% and 99%
- Population Pyknosed Nuclei (%) [1]: 9% and 5%
- Population Tubulin-Different-Phenotype (%) [1]: 4% and 5%
- Total Cell Count [1]: 231 and 120
- Population Apoptotic (%) [2]: 60% and 72%
- Population Fragmented Nuclei (%) [2]: 31% and 19%
- Population Healthy Nuclei (%) [2]: 59% and 72%
- Population Hoechst High Intensity Objects (%) [2]: 3% and 2%
- Population Membrane Permeable-Phenotype (%) [2]: 13% and 19%
- Population Mitochondria Different-Phenotype (%) [2]: 11% and 15%
- Population Mitotic Cells (%) [2]: 40% and 27%
- Population Normal (%) [2]: 96% and 97%
- Population Pyknosed Nuclei (%) [2]: 9% and 8%
- Population Tubulin-Different-Phenotype (%) [2]: 10% and 15%
- Total Cell Count [2]: 282 and 140
- Population Apoptotic (%) [3]: 83% and 92%
- Population Fragmented Nuclei (%) [3]: 22% and 23%
- Population Healthy Nuclei (%) [3]: 66% and 67%
- Population Hoechst High Intensity Objects (%) [3]: 4% and 2%
- Population Membrane Permeable-Phenotype (%) [3]: 5% and 11%
- Population Mitochondria Different-Phenotype (%) [3]: 5% and 1%
- Population Mitotic Cells (%) [3]: 16% and 7%
- Population Normal (%) [3]: 95% and 97%
- Population Pyknosed Nuclei (%) [3]: 11% and 9%
- Population Tubulin-Different-Phenotype (%) [3]: 3% and 5%
- Total Cell Count [3]: 285 and 143
- Population Apoptotic (%) [4]: 85% and 88%
- Population Fragmented Nuclei (%) [4]: 25% and 14%
- Population Healthy Nuclei (%) [4]: 65% and 79%
- Population Hoechst High Intensity Objects (%) [4]: 2%
- Population Membrane Permeable-Phenotype (%) [4]: 7% and 9%
- Population Mitochondria Different-Phenotype (%) [4]: 4% and 5%
- Population Mitotic Cells (%) [4]: 14% and 11%
- Population Normal (%) [4]: 97%
- Population Pyknosed Nuclei (%) [4]: 9% and 6%
- Population Tubulin-Different-Phenotype (%) [4]: 3% and 6%
- Total Cell Count [4]: 307 and 149
- Population Apoptotic (%) [5]: 78% and 91%
- Population Fragmented Nuclei (%) [5]: 14% and 26%
- Population Healthy Nuclei (%) [5]: 74% and 61%
- Population Hoechst High Intensity Objects (%) [5]: 1% and 4%
- Population Membrane Permeable-Phenotype (%) [5]: 6% and 12%
- Population Mitochondria Different-Phenotype (%) [5]: 3% and 5%
- Population Mitotic Cells (%) [5]: 21% and 8%
- Population Normal (%) [5]: 98% and 95%
- Population Pyknosed Nuclei (%) [5]: 11% and 12%
- Population Tubulin-Different-Phenotype (%) [5]: 3% and 6%
- Total Cell Count [5]: 422 and 188
- Population Apoptotic (%) [6]: 80% and 94%
- Population Fragmented Nuclei (%) [6]: 19% and 13%
- Population Healthy Nuclei (%) [6]: 70% and 78%
- Population Hoechst High Intensity Objects (%) [6]: 2% and 1%
- Population Membrane Permeable-Phenotype (%) [6]: 7%
- Population Mitochondria Different-Phenotype (%) [6]: 2% and 3%
- Population Normal (%) [6]: 97% and 98%
- Population Pyknosed Nuclei (%) [6]: 9% and 7%
- Population Tubulin-Different-Phenotype (%) [6]: 4% and 6%
- Total Cell Count [6]: 419 and 242

SMILES: CN1CCN2c3ncccc3Cc3ccccc3C2C1 (configuration not stated) [MIRTAZAPINE]
- Population Apoptotic (%) [1]: 82% and 100%
- Population Fragmented Nuclei (%) [1]: 21%
- Population Healthy Nuclei (%) [1]: 67% and 72%
- Population Hoechst High Intensity Objects (%) [1]: 1%
- Population Membrane Permeable-Phenotype (%) [1]: 3% and 5%
- Population Mitochondria Different-Phenotype (%) [1]: 1% and 6%
- Population Mitotic Cells (%) [1]: 17% and 0%
- Population Normal (%) [1]: 99% and 98%
- Population Pyknosed Nuclei (%) [1]: 11% and 6%
- Population Tubulin-Different-Phenotype (%) [1]: 2% and 3%
- Population Apoptotic (%) [2]: 73% and 66%
- Population Fragmented Nuclei (%) [2]: 19% and 13%
- Population Healthy Nuclei (%) [2]: 71% and 82%
- Population Hoechst High Intensity Objects (%) [2]: 3%
- Population Membrane Permeable-Phenotype (%) [2]: 6% and 3%
- Population Mitochondria Different-Phenotype (%) [2]: 5% and 4%
- Population Mitotic Cells (%) [2]: 26% and 33%
- Population Normal (%) [2]: 96%
- Population Pyknosed Nuclei (%) [2]: 8% and 3%
- Population Tubulin-Different-Phenotype (%) [2]: 6% and 0%
- Population Apoptotic (%) [3]: 85% and 100%
- Population Fragmented Nuclei (%) [3]: 15% and 26%
- Population Healthy Nuclei (%) [3]: 76% and 63%
- Population Hoechst High Intensity Objects (%) [3]: 2% and 3%
- Population Membrane Permeable-Phenotype (%) [3]: 5% and 3%
- Population Mitochondria Different-Phenotype (%) [3]: 3%
- Population Mitotic Cells (%) [3]: 14% and 0%
- Population Normal (%) [3]: 97% and 96%
- Population Pyknosed Nuclei (%) [3]: 8% and 10%
- Population Tubulin-Different-Phenotype (%) [3]: 2% and 4%
- Population Apoptotic (%) [4]: 89% and 83%
- Population Fragmented Nuclei (%) [4]: 18% and 9%
- Population Healthy Nuclei (%) [4]: 71% and 85%
- Population Hoechst High Intensity Objects (%) [4]: 2% and 0%
- Population Membrane Permeable-Phenotype (%) [4]: 4% and 5%
- Population Mitochondria Different-Phenotype (%) [4]: 2%
- Population Mitotic Cells (%) [4]: 10% and 16%
- Population Normal (%) [4]: 97% and 99%
- Population Pyknosed Nuclei (%) [4]: 9% and 5%
- Population Tubulin-Different-Phenotype (%) [4]: 0% and 5%
- Total Cell Count [4]: 314 and 108
- Population Apoptotic (%) [5]: 83% and 92%
- Population Fragmented Nuclei (%) [5]: 12% and 20%
- Population Healthy Nuclei (%) [5]: 76% and 68%
- Population Hoechst High Intensity Objects (%) [5]: 2% and 4%
- Population Membrane Permeable-Phenotype (%) [5]: 4% and 8%
- Population Mitochondria Different-Phenotype (%) [5]: 2% and 4%
- Population Mitotic Cells (%) [5]: 16% and 7%
- Population Normal (%) [5]: 97% and 95%
- Population Pyknosed Nuclei (%) [5]: 10% and 11%
- Population Tubulin-Different-Phenotype (%) [5]: 3% and 1%
- Population Apoptotic (%) [6]: 95% and 100%
- Population Fragmented Nuclei (%) [6]: 15% and 12%
- Population Healthy Nuclei (%) [6]: 75% and 78%
- Population Hoechst High Intensity Objects (%) [6]: 2%
- Population Membrane Permeable-Phenotype (%) [6]: 7% and 3%
- Population Mitochondria Different-Phenotype (%) [6]: 4% and 3%
- Population Mitotic Cells (%) [6]: 5% and 0%
- Population Normal (%) [6]: 97%
- Population Pyknosed Nuclei (%) [6]: 9%
- Population Tubulin-Different-Phenotype (%) [6]: 5% and 3%
- Total Cell Count [6]: 435 and 170
